From ChEMBL document CHEMBL5724801, “EUbOPEN Chemogenomics Library - Multiplex” (2024)
Values joined by “and” are separate entries in the source; they are usually repeats but may differ in a detail not shown here. Equal values may be shown once.

Columns and labels:
Format in all cases: toxicity, cell-based
HEK-293T = assay: Multiplex assay against HEK293T; details: human
Procedure, shortened: (§1)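 On a CQ1 microscope at 37°C and 5% CO2, live cells were imaged after compound addition. They had been stained at seeding with Hoechst33342, BioTracker Green Microtubule Cytoskeleton Dye, MitoTracker Red and Annexin V Alexa Fluor 680. CellPathfinder machine-learning gating assigned cells to Hoechst high-intensity objects or normal cells, normal cells to healthy, pyknosed or fragmented nuclei, and pyknosed cells to mitotic or apoptotic. Tubulin, mitochondrial-mass and membrane-permeability phenotypes are per cents of healthy-nucleus cells.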

U2OS = assay: Multiplex assay against U2OS; details: human; procedure, shortened: as §1
Fibroblast = assay: Multiplex assay against human fibroblast; procedure, shortened: as §1
[1] = 12 h, 1 µM, compound concentration 1 uM
[2] = 12 h, 10 µM, compound concentration 10 uM
[3] = 24 h, 1 µM, compound concentration 1 uM
[4] = 24 h, 10 µM, compound concentration 10 uM
[5] = 48 h, 1 µM, compound concentration 1 uM
[6] = 48 h, 10 µM, compound concentration 10 uM

SMILES: Cn1ncnc1COc1nn2c(-c3cc(F)ccc3F)nnc2cc1C(C)(C)C
- Population Apoptotic (%) (HEK-293T; [1]): 8.93% and 7.56%
- Population Fragmented Nuclei (%) (HEK-293T; [1]): 2.83% and 4.35%
- Population Hoechst High Intensity Objects (%) (HEK-293T; [1]): 0%
- Population Mitochondria Different-Phenotype (%) (HEK-293T; [1]): 29.79% and 46.15%
- Population Mitotic Cells (%) (HEK-293T; [1]): 91.07% and 92.44%
- Population Normal (%) (HEK-293T; [1]): 100%
- Population Pyknosed Nuclei (%) (HEK-293T; [1]): 52.83% and 86.23%
- Total Cell Count (HEK-293T; [1]): 318 and 138
- Population Apoptotic (%) (HEK-293T; [2]): 12.9% and 20.39%
- Population Fragmented Nuclei (%) (HEK-293T; [2]): 0.72% and 5.3%
- Population Healthy Nuclei (%) (HEK-293T; [2]): 43.73% and 16.67%
- Population Hoechst High Intensity Objects (%) (HEK-293T; [2]): 0%
- Population Mitotic Cells (%) (HEK-293T; [2]): 87.1% and 79.61%
- Population Normal (%) (HEK-293T; [2]): 100%
- Population Pyknosed Nuclei (%) (HEK-293T; [2]): 55.56% and 78.03%
- Population Tubulin-Different-Phenotype (%) (HEK-293T; [2]): 22.95% and 27.27%
- Total Cell Count (HEK-293T; [2]): 279 and 132
- Population Apoptotic (%) (HEK-293T; [3]): 10.85% and 17.5%
- Population Fragmented Nuclei (%) (HEK-293T; [3]): 2.35% and 3.27%
- Population Hoechst High Intensity Objects (%) (HEK-293T; [3]): 0%
- Population Mitochondria Different-Phenotype (%) (HEK-293T; [3]): 20.12% and 10.71%
- Population Mitotic Cells (%) (HEK-293T; [3]): 89.15% and 82.5%
- Population Normal (%) (HEK-293T; [3]): 100%
- Population Pyknosed Nuclei (%) (HEK-293T; [3]): 27.56% and 78.43%
- Population Tubulin-Different-Phenotype (%) (HEK-293T; [3]): 23.17% and 10.71%
- Population Apoptotic (%) (HEK-293T; [4]): 25.69% and 29.36%
- Population Fragmented Nuclei (%) (HEK-293T; [4]): 1.85% and 4.23%
- Population Hoechst High Intensity Objects (%) (HEK-293T; [4]): 0.52% and 0%
- Population Mitochondria Different-Phenotype (%) (HEK-293T; [4]): 34.22% and 18.52%
- Population Mitotic Cells (%) (HEK-293T; [4]): 74.31% and 70.64%
- Population Normal (%) (HEK-293T; [4]): 99.48% and 100%
- Population Pyknosed Nuclei (%) (HEK-293T; [4]): 28.76% and 76.76%
- Population Tubulin-Different-Phenotype (%) (HEK-293T; [4]): 50.19% and 33.33%
- Total Cell Count (HEK-293T; [4]): 381 and 142
- Population Apoptotic (%) (HEK-293T; [5]): 9.38% and 21.84%
- Population Fragmented Nuclei (%) (HEK-293T; [5]): 2.19% and 2.84%
- Population Healthy Nuclei (%) (HEK-293T; [5]): 86.12% and 47.73%
- Population Hoechst High Intensity Objects (%) (HEK-293T; [5]): 0% and 0.56%
- Population Mitochondria Different-Phenotype (%) (HEK-293T; [5]): 20.57% and 32.14%
- Population Mitotic Cells (%) (HEK-293T; [5]): 90.62% and 78.16%
- Population Normal (%) (HEK-293T; [5]): 100% and 99.44%
- Population Apoptotic (%) (HEK-293T; [6]): 22.83% and 17.39%
- Population Fragmented Nuclei (%) (HEK-293T; [6]): 1.92%
- Population Healthy Nuclei (%) (HEK-293T; [6]): 77.76% and 53.85%
- Population Hoechst High Intensity Objects (%) (HEK-293T; [6]): 0.32% and 0%
- Population Mitochondria Different-Phenotype (%) (HEK-293T; [6]): 45.27% and 57.14%
- Population Mitotic Cells (%) (HEK-293T; [6]): 77.17% and 82.61%
- Population Normal (%) (HEK-293T; [6]): 99.68% and 100%
- Population Pyknosed Nuclei (%) (HEK-293T; [6]): 20.32% and 44.23%
- Population Apoptotic (%) (U2OS; [1]): 55.26% and 53.85%
- Population Fragmented Nuclei (%) (U2OS; [1]): 0.89% and 4.24%
- Population Healthy Nuclei (%) (U2OS; [1]): 90.6% and 80%
- Population Hoechst High Intensity Objects (%) (U2OS; [1]): 0%
- Population Mitochondria Different-Phenotype (%) (U2OS; [1]): 0% and 7.58%
- Population Mitotic Cells (%) (U2OS; [1]): 44.74% and 46.15%
- Population Normal (%) (U2OS; [1]): 100%
- Population Pyknosed Nuclei (%) (U2OS; [1]): 8.5% and 15.76%
- Population Tubulin-Different-Phenotype (%) (U2OS; [1]): 1.23% and 0.76%
- Total Cell Count (U2OS; [1]): 447 and 165
- Population Apoptotic (%) (U2OS; [2]): 36.84% and 41.18%
- Population Fragmented Nuclei (%) (U2OS; [2]): 1.2% and 0.65%
- Population Healthy Nuclei (%) (U2OS; [2]): 87.43% and 88.24%
- Population Hoechst High Intensity Objects (%) (U2OS; [2]): 0%
- Population Mitotic Cells (%) (U2OS; [2]): 63.16% and 58.82%
- Population Normal (%) (U2OS; [2]): 100%
- Population Pyknosed Nuclei (%) (U2OS; [2]): 11.38% and 11.11%
- Population Tubulin-Different-Phenotype (%) (U2OS; [2]): 1.71% and 1.48%
- Total Cell Count (U2OS; [2]): 334 and 153
- Population Apoptotic (%) (U2OS; [3]): 33.9% and 52.63%
- Population Fragmented Nuclei (%) (U2OS; [3]): 0.96% and 3.02%
- Population Healthy Nuclei (%) (U2OS; [3]): 89.63% and 77.89%
- Population Hoechst High Intensity Objects (%) (U2OS; [3]): 0%
- Population Mitochondria Different-Phenotype (%) (U2OS; [3]): 0% and 7.74%
- Population Mitotic Cells (%) (U2OS; [3]): 66.1% and 47.37%
- Population Normal (%) (U2OS; [3]): 100%
- Population Pyknosed Nuclei (%) (U2OS; [3]): 9.41% and 19.1%
- Population Tubulin-Different-Phenotype (%) (U2OS; [3]): 0.53% and 0.65%
- Population Apoptotic (%) (U2OS; [4]): 30.77% and 47.83%
- Population Fragmented Nuclei (%) (U2OS; [4]): 1.81% and 3.66%
- Population Healthy Nuclei (%) (U2OS; [4]): 86.39% and 84.29%
- Population Hoechst High Intensity Objects (%) (U2OS; [4]): 0% and 0.52%
- Population Mitochondria Different-Phenotype (%) (U2OS; [4]): 0% and 3.73%
- Population Mitotic Cells (%) (U2OS; [4]): 69.23% and 52.17%
- Population Normal (%) (U2OS; [4]): 100% and 99.48%
- Population Pyknosed Nuclei (%) (U2OS; [4]): 11.79% and 12.04%
- Population Tubulin-Different-Phenotype (%) (U2OS; [4]): 2.62% and 1.24%
- Total Cell Count (U2OS; [4]): 441 and 192
- Population Apoptotic (%) (U2OS; [5]): 43.96% and 63.41%
- Population Fragmented Nuclei (%) (U2OS; [5]): 3.06% and 2.48%
- Population Healthy Nuclei (%) (U2OS; [5]): 88.51% and 84.83%
- Population Hoechst High Intensity Objects (%) (U2OS; [5]): 0% and 0.31%
- Population Mitochondria Different-Phenotype (%) (U2OS; [5]): 0% and 6.93%
- Population Mitotic Cells (%) (U2OS; [5]): 56.04% and 36.59%
- Population Normal (%) (U2OS; [5]): 100% and 99.69%
- Population Pyknosed Nuclei (%) (U2OS; [5]): 8.43% and 12.69%
- Population Tubulin-Different-Phenotype (%) (U2OS; [5]): 1.05% and 0.73%
- Population Apoptotic (%) (U2OS; [6]): 56.04% and 51.22%
- Population Fragmented Nuclei (%) (U2OS; [6]): 2.31% and 1.96%
- Population Healthy Nuclei (%) (U2OS; [6]): 87.15% and 84.64%
- Population Hoechst High Intensity Objects (%) (U2OS; [6]): 0%
- Population Mitochondria Different-Phenotype (%) (U2OS; [6]): 0.13% and 5.41%
- Population Mitotic Cells (%) (U2OS; [6]): 43.96% and 48.78%
- Population Normal (%) (U2OS; [6]): 100%
- Population Pyknosed Nuclei (%) (U2OS; [6]): 10.53% and 13.4%
- Population Tubulin-Different-Phenotype (%) (U2OS; [6]): 1.86% and 1.54%
- Total Cell Count (U2OS; [6]): 864 and 306
- Population Apoptotic (%) (Fibroblast; [1]): 5.08% and 12.9%
- Population Fragmented Nuclei (%) (Fibroblast; [1]): 11.68% and 7.25%
- Population Healthy Nuclei (%) (Fibroblast; [1]): 58.38% and 76.68%
- Population Hoechst High Intensity Objects (%) (Fibroblast; [1]): 0%
- Population Mitochondria Different-Phenotype (%) (Fibroblast; [1]): 6.09% and 8.11%
- Population Mitotic Cells (%) (Fibroblast; [1]): 94.92% and 87.1%
- Population Normal (%) (Fibroblast; [1]): 100%
- Population Pyknosed Nuclei (%) (Fibroblast; [1]): 29.95% and 16.06%
- Population Tubulin-Different-Phenotype (%) (Fibroblast; [1]): 13.04% and 21.62%
- Total Cell Count (Fibroblast; [1]): 197 and 193
- Population Apoptotic (%) (Fibroblast; [2]): 6.76% and 16.22%
- Population Healthy Nuclei (%) (Fibroblast; [2]): 51.12% and 80%
- Population Hoechst High Intensity Objects (%) (Fibroblast; [2]): 0%
- Population Mitochondria Different-Phenotype (%) (Fibroblast; [2]): 14.04% and 8.67%
- Population Mitotic Cells (%) (Fibroblast; [2]): 93.24% and 83.78%
- Population Normal (%) (Fibroblast; [2]): 100%
- Population Pyknosed Nuclei (%) (Fibroblast; [2]): 33.18% and 15.1%
- Population Tubulin-Different-Phenotype (%) (Fibroblast; [2]): 35.96% and 51.02%
- Total Cell Count (Fibroblast; [2]): 223 and 245
- Population Fragmented Nuclei (%) (Fibroblast; [3]): 8.72% and 5.03%
- Population Healthy Nuclei (%) (Fibroblast; [3]): 67.89% and 83.42%
- Population Hoechst High Intensity Objects (%) (Fibroblast; [3]): 0%
- Population Mitochondria Different-Phenotype (%) (Fibroblast; [3]): 1.35% and 7.23%
- Population Mitotic Cells (%) (Fibroblast; [3]): 94.12% and 60.87%
- Population Normal (%) (Fibroblast; [3]): 100%
- Population Pyknosed Nuclei (%) (Fibroblast; [3]): 23.39% and 11.56%
- Population Tubulin-Different-Phenotype (%) (Fibroblast; [3]): 10.14% and 19.28%
- Total Cell Count (Fibroblast; [3]): 218 and 199
- Population Apoptotic (%) (Fibroblast; [4]): 13.24% and 17.24%
- Population Fragmented Nuclei (%) (Fibroblast; [4]): 8.07% and 9.51%
- Population Healthy Nuclei (%) (Fibroblast; [4]): 61.43% and 79.47%
- Population Hoechst High Intensity Objects (%) (Fibroblast; [4]): 0%
- Population Mitochondria Different-Phenotype (%) (Fibroblast; [4]): 11.68% and 10.05%
- Population Mitotic Cells (%) (Fibroblast; [4]): 86.76% and 82.76%
- Population Normal (%) (Fibroblast; [4]): 100%
- Population Pyknosed Nuclei (%) (Fibroblast; [4]): 30.49% and 11.03%
- Population Tubulin-Different-Phenotype (%) (Fibroblast; [4]): 45.99% and 56.46%
- Total Cell Count (Fibroblast; [4]): 223 and 263
- Population Fragmented Nuclei (%) (Fibroblast; [5]): 7.91% and 5.24%
- Population Healthy Nuclei (%) (Fibroblast; [5]): 84.58% and 83.81%
- Population Hoechst High Intensity Objects (%) (Fibroblast; [5]): 0%
- Population Mitochondria Different-Phenotype (%) (Fibroblast; [5]): 12.15% and 3.41%
- Population Mitotic Cells (%) (Fibroblast; [5]): 68.42% and 91.3%
- Population Normal (%) (Fibroblast; [5]): 100%
- Population Pyknosed Nuclei (%) (Fibroblast; [5]): 7.51% and 10.95%
- Total Cell Count (Fibroblast; [5]): 253 and 210
- Population Apoptotic (%) (Fibroblast; [6]): 23.08% and 30.77%
- Population Fragmented Nuclei (%) (Fibroblast; [6]): 10.08% and 8.8%
- Population Healthy Nuclei (%) (Fibroblast; [6]): 78.99% and 86%
- Population Hoechst High Intensity Objects (%) (Fibroblast; [6]): 0%
- Population Mitochondria Different-Phenotype (%) (Fibroblast; [6]): 8.51% and 7.44%
- Population Mitotic Cells (%) (Fibroblast; [6]): 76.92% and 69.23%
- Population Normal (%) (Fibroblast; [6]): 100%
- Population Pyknosed Nuclei (%) (Fibroblast; [6]): 10.92% and 5.2%
- Population Tubulin-Different-Phenotype (%) (Fibroblast; [6]): 38.3% and 59.07%
- Total Cell Count (Fibroblast; [6]): 238 and 250
